Source: paper PMC11559620 (Science Advances, 2024)
“Also recorded” adds a separate entry of the source. Read-outs that look alike come from different tables or passages of the source. Each block holds one molecule with its values, some of them ahead of it.

Key:
NHX1 = assay: Yeast two-hybrid assay, CMD1 with NHX1; type: cell-based, Arabidopsis; conditions: fig. S1A
NHX2 = assay: Bimolecular fluorescence complementation, interaction with NHX2; type: cell-based, Arabidopsis; conditions: leaves of N. benthamiana
In short: (§1)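 Agrobacterium GV3101 carrying BiFC constructs was co-infiltrated with a p19-transformed strain into 5- to 6-week-old N. benthamiana leaves. Full-length NHX1 or NHX2 and CML18 were each fused to complementary halves of eYFP. Empty pSPYCE(M) served as negative control. The lower epidermis was imaged by confocal microscopy (515-nm laser, 60× objective) under constant imaging settings, using a YFP filter.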

CML18 [1] = assay: Bimolecular fluorescence complementation, interaction with CML18; type: cell-based, Arabidopsis; conditions: leaves of N. benthamiana
In short: as §1

CML18 [2] = assay: Yeast two-hybrid assay, interaction with CML18; type: cell-based, Arabidopsis; conditions: C-terminal cytosolic fragments; selective YNB media
In short: (§2)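 Strain AH109 was cotransformed with NHX C-terminal fragments in pGBKT7 (GAL4 BD) and CML17 or CML18 in pGADT7 (GAL4 AD), selected on YNB-Trp-Leu. Cultures were grown at 28°C to saturation (OD600 ~2), then 5-μl drops of 10-fold dilutions were spotted on YNB-Trp-Leu, -His-Trp-Leu and -Ade-Trp-Leu. Plates were incubated at 28°C for 3–4 days. p53/pSV40 served as positive control, empty vectors as negative.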

AXT3K strain [3] = assay: Complementation assay, hygromycin B resistance of yeast AXT3K; type: cell-based, Saccharomyces cerevisiae
C terminus of NHX1 = assay: Yeast two-hybrid assay, dimerization with C terminus of NHX1; type: cell-based, Arabidopsis; conditions: fig. S2; cytosolic C-terminal domains
CBD = assay: Split-ubiquitin assay, interaction of pore domain with CBD; type: cell-based, Arabidopsis; conditions: yeast; YNB without adenine and histidine, 3 days at 28°C
In short: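 Split-ubiquitin assay in yeast: NHX1 pore domain (residues M1–T292) was fused to Cub-PLV (pMetYCgate). The CBD (S486–G516) or the intervening loop (L453–N480) was fused to NubG (pNXgate32). KAT1 served as dimerisation positive control and CBD negative control. Double transformants were spotted on YNB with and without adenine and histidine. Expression was checked by HA/c-Myc immunoblot.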

AXT3K strain [4] = assay: Growth of AXT3K in pH-buffered liquid media with hygromycin B; type: cell-based, Saccharomyces cerevisiae; conditions: buffered at acidic or neutral pH; OD600 after 24h
In short: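 Strain AXT3K (ena1-4, nha1 and nhx1 deletions; HygB-sensitive) carried NHX1 alleles in pDR195, selected on YNB lacking His and Ura. Cultures were grown overnight at 30°C and adjusted to OD600 0.5. Then 20 μl was inoculated into 200 μl liquid medium per well and serially diluted 10-fold. Incubation was at 30°C, with OD600 read at 24 and 48 h. Three independent transformants were tested per construct.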

yeast vacuoles = assay: Vacuolar pH of yeast by BCECF-AM; type: cell-based, Saccharomyces cerevisiae; conditions: n = 8
[5] = target: CML-BD peptide, synthetic peptide of the CML18-binding motif of NHX1 (residues D485 to R518) (Arabidopsis thaliana); assay: ITC
[6] = target: CML-BD peptide, synthetic peptide of the CML18-binding motif of NHX1 (residues D485 to R518) (Arabidopsis thaliana); assay: ITC; remark: listed apart in the source
NHX1 to NHX4 = assay: Yeast two-hybrid assay, CML17 with vacuolar NHX1 to NHX4; type: cell-based, Arabidopsis; conditions: fig. S1B
In short: as §2

Molecule: CMD1: the only calmodulin protein produced in S. cerevisiae
interaction with NHX1 (Y2H) (NHX1): negative results

B1: NHX1: vacuolar K+/H+ exchanger of Arabidopsis; C-terminal T435 to A538 in Y2H (protein, UniProt Q68KI4 435-538, looked up, fragment)
chain: TKPLISYLLPHQNATTSMLSDDNTPKSIHIPLLDQDSFIEPSGNHNVPRPDSIRGFLTRPTRTVHYYWRQFDDSFMRPVFGGRGFVPFVPGSPTERNPPDLSKA
interaction with NHX2 (BiFC) (NHX2): interacted with NHX2-cYFP
interaction with CML18 (BiFC) (CML18 [1]): interacted with CML18
interaction with CML18 (Y2H) (CML18 [2]): strongly; also recorded: CML18 binding was confirmed
HygB resistance / protein activity in AXT3K (AXT3K strain [3]; YPD + HygB (50 μg/ml), 30°C): suppressed the HygB sensitivity
homodimerization / heterodimerization (Y2H) (C terminus of NHX1): positive results

B2: pore domain (TM1 to TM9): pore domain of NHX1 (residues M1 to T292) fused to Cub-PLV (protein)
chain: MLDSLVSKLPSLSTSDHASVVALNLFVALLCACIVLGHLLEENRWMNESITALLIGLGTGVTILLISKGKSSHLLVFSEDLFFIYLLPPIIFNAGFQVKKKQFFRNFVTIMLFGAVGTIISCTIISLGVTQFFKKLDIGTFDLGDYLAIGAIFAATDSVCTLQVLNQDETPLLYSLVFGEGVVNDATSVVVFNAIQSFDLTHLNHEAAFHLLGNFLYLFLLSTLLGAATGLISAYVIKKLYFGRHSTDREVALMMLMAYLSYMLAELFDLSGILTVFFCGIVMSHYTWHNVT
modifications: left off: Cub-PLV, end not stated, kept
interaction with CBD (split-ubiquitin) (CBD): confirmed

B3: D506N (protein, UniProt Q68KI4 1-538, looked up, variant D506N)
Sodium/hydrogen exchanger 1: MLDSLVSKLPSLSTSDHASVVALNLFVALLCACIVLGHLLEENRWMNESITALLIGLGTGVTILLISKGKSSHLLVFSEDLFFIYLLPPIIFNAGFQVKKKQFFRNFVTIMLFGAVGTIISCTIISLGVTQFFKKLDIGTFDLGDYLAIGAIFAATDSVCTLQVLNQDETPLLYSLVFGEGVVNDATSVVVFNAIQSFDLTHLNHEAAFHLLGNFLYLFLLSTLLGAATGLISAYVIKKLYFGRHSTDREVALMMLMAYLSYMLAELFDLSGILTVFFCGIVMSHYTWHNVTESSRITTKHTFATLSFLAETFIFLYVGMDALDIDKWRSVSDTPGTSIAVSSILMGLVMVGRAAFVFPLSFLSNLAKKNQSEKINFNMQVVIWWSGLMRGAVSMALAYNKFTRAGHTDVRGNAIMITSTITVCLFSTVVFGMLTKPLISYLLPHQNATTSMLSDDNTPKSIHIPLLDQDSFIEPSGNHNVPRPDSIRGFLTRPTRTVHYYWRQFNDSFMRPVFGGRGFVPFVPGSPTERNPPDLSKA
interaction with CML18 (Y2H) (CML18 [2]): lost the ability to bind CML18
activity irrespective of pH of growth media (AXT3K strain [4]): inactive
vacuolar pH (pHvac) (yeast vacuoles): overly acidic
HygB resistance / protein activity in AXT3K (AXT3K strain [3]; YPD + HygB (50 μg/ml), 30°C): inactive; also recorded: unable to suppress the sensitivity of the nhx1 mutant to HygB
HygB resistance / protein activity in AXT3K (AXT3K strain [3]; in combination with H499L): inactive

Kd [5]: 2.21 µM
Kd [6]: 3.02 µM
stoichiometry N (CML-BD binding sites per CML18 monomer) [6]: 2
B4: CML18, recombinant, purified (natural protein)
chain: MSCDGGKPAPAKLGDEQLAELREIFRSFDQNKDGSLTELELGSLLRSLGLKPSQDQLDTLIQKADRNNNGLVEFSEFVALVEPDLVKCPYTDDQLKAIFRMFDRDGNGYITAAELAHSMAKLGHALTAEELTGMIKEADRDGDGCIDFQEFVQAITSAAFDNAWG

B5: CML17: calmodulin-like protein of Arabidopsis, At1g32250 (protein)
chain: MSHKVSKKLDEEQINELREIFRSFDRNKDGSLTQLELGSLLRALGVKPSPDQFETLIDKADTKSNGLVEFPEFVALVSPELLSPAKRTTPYTEEQLLRLFRIFDTDGNGFITAAELAHSMAKLGHALTVAELTGMIKEADSDGDGRINFQEFAKAINSAAFDDIWG
modifications: left off: Gal4 activation domain (vector pGADT7), end not stated, kept
interaction with vacuolar NHX1 to NHX4 (Y2H) (NHX1 to NHX4): failed to demonstrate interaction
